The list is not random: actives were taken first. Their share in the collection is about 1.5%.
LANA-H2A inh: blocks KSHV LANA binding to histone H2A/H2B. Q9QR71. cell-free LANA-H2A/H2B peptide, fluorescence polarization. inhibition, % (test concentration not listed). hit rate 0.6% among 320,000; in the data active = inhibition mostly above about 10%, no sharp cut-off; inactive = mostly below about 6.7%
CSN inh: inhibitors of human CSN-mediated cullin deneddylation; Q92905; Purified CSN, SCF-Nedd8-OG deneddylation, fluorescence polarization; inhibition, % at 12.5 µM; hit rate 0.38% among 360,000;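 active = pattern-corrected inhibition above about 35%, with an unprinted fluorescence ratio check between 0.5 and 1.5, limit read from the data, passing the limit was not always enough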;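 also: 0% = enzyme with substrate and 100% = substrate without enzyme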
Target sequence (Q92905 whole entry, looked up, one chain of several): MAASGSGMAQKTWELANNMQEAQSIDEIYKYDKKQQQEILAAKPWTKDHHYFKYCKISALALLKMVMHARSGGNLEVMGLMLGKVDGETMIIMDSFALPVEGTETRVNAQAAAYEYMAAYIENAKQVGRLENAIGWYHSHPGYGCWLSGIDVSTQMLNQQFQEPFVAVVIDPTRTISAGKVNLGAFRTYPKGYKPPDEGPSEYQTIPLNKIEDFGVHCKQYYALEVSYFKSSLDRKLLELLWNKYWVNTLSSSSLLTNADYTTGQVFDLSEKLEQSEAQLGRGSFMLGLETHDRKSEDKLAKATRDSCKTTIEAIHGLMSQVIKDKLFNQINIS
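assay system = purified human Csn5 enzyme expressed in HEK293T cells | amount = 0.24 nM enzyme | buffer or medium = Tris/NaCl/DTT buffer, pH 7.5 | reagent = 10 nM SCFSkp2-Nedd8OG | compound = one concentration, 12.5 µM, 0.25% DMSO | times = 90 min reaction at room temperature | signal = FP | read-out basis = % inhibition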
EBNA-1 inh: blocks EBNA-1 binding to DNA | EBNA-1 DNA binding, fluorescence polarization | inhibition, % at 14.8 µM | hit rate 0.34% among 300,000; in the data active = inhibition above about 28%
HNF4A DNA FP: change in binding of human HNF4 alpha to DNA. P41235. activity change, % at 10 µM. hit rate 0.3% among 360,000. AID 1224865. HNF4a-FITC DNA binding, fluorescence polarization, 1 h; in the data active = activity change above about 30%, passing the limit was not always enough
ZTA counter: blocks Epstein-Barr virus ZTA, an EBNA-1 counter-screen | P03206 | inhibition, % at 11 µM | ZTA-DNA binding, fluorescence polarization | hit rate 0.15% among 320,000; in the data active = inhibition above about 33%
Target sequence (P03206 whole entry, looked up): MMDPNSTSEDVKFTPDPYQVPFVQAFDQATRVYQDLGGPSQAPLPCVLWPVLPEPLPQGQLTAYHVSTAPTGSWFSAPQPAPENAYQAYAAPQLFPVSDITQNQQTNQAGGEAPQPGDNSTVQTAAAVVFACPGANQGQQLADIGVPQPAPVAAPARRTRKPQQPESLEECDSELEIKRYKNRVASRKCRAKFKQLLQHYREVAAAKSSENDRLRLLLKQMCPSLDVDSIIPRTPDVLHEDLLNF
A1 inh: inhibitors of the anti-apoptotic protein A1, read as caspase activation; hit rate 0.066% among 330,000; MEF A1-2A-BIM cells, Caspase-Glo 3/7 luminescence, 3 h; percent of clofoctol response, vehicle zero; caspase activation, % (test concentration not listed);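 active = over half of replicate activation scores above 10%, or exactly half above 10 with the replicate mean above 10; inconclusive = replicate mean below 10 yet half the replicates above 10; inactive = over half of replicates below 10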
Active calls of the source: *; ? = inconclusive; . = no result given; + = active, no number.

SMILES | LANA-H2A inh | CSN inh | EBNA-1 inh | HNF4A DNA FP | ZTA counter | A1 inh
Cc1ccc(C(=O)COC(=O)c2ccc3c(c2)C(=O)N(c2cccc4ncccc24)C3=O)cc1 | -3 | -1 | 0 | 2 | -12 | 6.4*
COc1ccc2sc(/C=C/c3ccccc3O)[n+](C)c2c1 | . | 127 | . | 51* | . | .
COc1cccc(CNC(=O)CCCCCn2c(=S)[nH]c3ccc(N4CCOCC4)cc3c2=O)c1 | . | . | 12 | . | -1 | 1
COCCn1c(=NC(=O)C2COc3ccccc3O2)sc2cc(S(N)(=O)=O)ccc21 (stereo not drawn) | -2 | -4 | -10 | 4 | 1 | 3
Cc1noc(C)c1NC(=O)Nc1ccc2c(c1)C(=O)N([C@H](C)CO)C[C@H](C)[C@H](CN(C)C)O2 | 46* | 2 | . | 1 | . | 0
CN(C)/C=C1\C=C2C(=O)c3ccccc3N2C1=O | 150* | -76 | 2 | -110 | 10 | -1
COc1ccc(C=C2NC(=S)NC2=O)cc1 | . | 4 | . | 2 | . | .
CCc1ccc(NC(=O)C(C)Nc2ccc(S(=O)(=O)NC(C)=O)cc2)cc1 (stereo not drawn) | 15* | 4 | -10 | -11 | -30 | 1
O=C(CSc1nnc2c(Cl)cc(Cl)cn12)N1CCN(c2ccc(F)cc2)CC1 | -7 | 1 | 8 | 6 | 0 | 0
CCCCN(C(=O)CCCc1nc2ccccc2s1)c1c(N)n(CC(C)C)c(=O)[nH]c1=O | 176* | -4 | . | -3 | -14 | 1
COC(=O)c1ccc(NC(=O)CSc2nncn2-c2ccccn2)cc1 | 4 | 2 | 3 | 0 | 0 | 0
Cc1ccc(S(=O)(=O)NC(=O)Nc2ccc(N(C)C)cc2)cc1 | 2 | 7 | + | -1 | + | 0
COc1ccc(-c2cc(-c3ccc(Cl)cc3)c(C#N)c(SCC(=O)O)n2)cc1 | 1 | 41* | 8 | -6 | -13 | 0
Cc1cccc(N2CCN(C(=O)c3ccc4c(c3)NC(=O)C(CSCc3cccc(F)c3)N4)CC2C)c1 (stereo not drawn) | 2 | 33 | -18 | 81* | -1 | 0
COc1ccc(/C=C2\SC(=S)N(C(C)C(=O)NC3C=CS(=O)(=O)C3)C2=O)cc1 (stereo not drawn) | -3 | 4 | -1 | 2 | 6 | 0
C=CCn1c(SCC)nc(O)cc1=O | -8 | 4 | -8 | 0 | -15 | 1
CC(NC(=O)COC(=O)c1ccccc1SCC(=O)N1CCCC1)c1ccccc1 (stereo not drawn) | -3 | -1 | 10 | 1 | 12 | 1
O=C(NCCCN1CCCC1)Nc1cccc2ccccc12 | 14* | 2 | -4 | 2 | 0 | 2
CCOc1ncccc1C(=O)OCC(=O)N(CC(C)C)C1CCS(=O)(=O)C1 (stereo not drawn) | -7 | -1 | -17 | 6 | -5 | 0
CCOc1ccc(S(=O)(=O)N2CCC(C(=O)NCc3ccncc3)CC2)cc1C | 2 | 3 | -5 | 0 | -3 | 0
O=C(CCCN1C(=O)c2cccnc2C1=O)N1CC(=O)N(CCc2ccccc2)C(=O)C1 | 25* | -2 | 5 | 2 | -13 | 0
COc1ccccc1NC(=O)COC(=O)C12CC3CC(CC(Cl)(C3)C1)C2 | 0 | 3 | 6 | 5 | -7 | 0
CC(=O)OCCc1c2ccccc2c(CCCN(C)C)c2ccccc12 | -4 | 71* | 6 | 132* | 6 | -1
Cc1ccc(S(=O)(=O)N2CCOCC2)cc1C(=O)OCC(=O)NC1CCCCC1 | . | 2 | . | -7 | . | .
Cc1ccc(NC(=O)/C(C#N)=C/c2ccc(C)s2)c(C)c1 | 1 | 70* | 0 | 63 | 3 | -2
SMILES | LANA-H2A inh | CSN inh | EBNA-1 inh | HNF4A DNA FP | ZTA counter | A1 inh
C[C@]12CC[C@@H]3c4ccc(O)cc4[C@@H](O)C[C@H]3[C@@H]1CC[C@@H]2O | 26* | . | -6 | . | 0 | 0
CC(C)(C)OC(=O)N1CCN(c2ccc([N+](=O)[O-])cc2)CC1 | 0 | 3 | 11 | 2 | 7 | 1
Clc1ccccc1OCCNc1nc(NCC2CC2)nc2ccsc12 | . | -2 | . | 3 | . | .
O=C(NCc1ccccc1)c1ccccc1NC(=O)C1CCCCC1 | -1 | 0 | 3 | 21 | 6 | 0
CCO/C(C)=N/Oc1cncnc1 | . | -1 | . | 2 | . | .
O=C(CCc1nnc(Cc2c[nH]c3ccccc23)o1)NCCC1CCCCO1 (stereo not drawn) | . | 5 | . | 1 | . | .
CC1(C)C(C#N)=C(N)OC2=C1C(=O)CCC2 | 18* | 3 | -5 | -6 | -21 | 0
OC(COCc1ccccc1)CN1CCCC1 (stereo not drawn) | -5 | 37* | 6 | 4 | -11 | 0
COc1ccc(Cn2c(O)c(/C=N/NC(=O)c3cccnc3)c3ccccc3c2=O)cc1 | . | 31 | . | 44* | . | .
CCN(CC)c1ccc(/C=C2\C(=O)c3ccc(C(=O)O)cc3C2=O)cc1 | -9 | 110 | -10 | 84* | 21 | -4
COc1ccccc1NC(=O)c1cc2ccccc2o/c1=N\O | 3 | 0 | 42* | -4 | 14 | -2
CCn1c(O)c(C=Nc2ccccc2)n(-c2ccccc2)c1=S | -1 | 0 | 13 | -4 | -2 | 1
CC1(C(=O)Nc2cccc3cccnc23)CCN1Cc1ccc(-c2ccccc2)o1 (stereo not drawn) | . | 4 | . | 9 | . | .
O=C(NCc1ccccc1)C(C1CC1)n1c(-c2cccs2)nc2ccccc21 (stereo not drawn) | . | 1 | . | 3 | . | .
CN(C)CCCNC(=S)N(CCCN(C)C)Cc1cc2cc3c(cc2[nH]c1=O)OCO3 | 20* | 1 | 1 | 2 | -14 | 2
COc1ccc(NC(=O)COC(=O)CCC(=O)c2cccs2)cc1OC | 23* | -2 | . | 1 | -15 | 0
O=C(Nc1ccccc1Cl)C1CCCN(S(=O)(=O)c2ccc(F)cc2)C1 (stereo not drawn) | 8.8* | -2 | -11 | -1 | 9 | 0
COc1ccc(-n2c(SCC(=O)N/N=C(\C)c3cccnc3)nc3ccccc3c2=O)cc1 | 3 | 7 | 0 | 3 | -4 | 0
NS(=O)(=O)c1cccc(NC(=O)/C=C/c2cccs2)c1 | 2 | 5 | 6 | 0 | 4 | -1
NC(=O)CC(NC(=O)Cc1cccc2ccccc12)c1ccc(NC2CCCC2)c([N+](=O)[O-])c1 (stereo not drawn) | . | -2 | . | 7 | . | .
